Results as given in ChEMBL document CHEMBL4028903 (J Med Chem, 2017).
Active and inactive are the calls of the source. No cut-off for these calls is given here.

What was measured:
[1] = target: T1, Bile acid receptor (Rattus norvegicus) (UniProt Q62735); test: Agonist activity at FXR in rat primary hepatocytes assessed as induction of BSEP mRNA level after 24 hrs by qPCR analysis; type: cell-based
T1 sequence (whole entry): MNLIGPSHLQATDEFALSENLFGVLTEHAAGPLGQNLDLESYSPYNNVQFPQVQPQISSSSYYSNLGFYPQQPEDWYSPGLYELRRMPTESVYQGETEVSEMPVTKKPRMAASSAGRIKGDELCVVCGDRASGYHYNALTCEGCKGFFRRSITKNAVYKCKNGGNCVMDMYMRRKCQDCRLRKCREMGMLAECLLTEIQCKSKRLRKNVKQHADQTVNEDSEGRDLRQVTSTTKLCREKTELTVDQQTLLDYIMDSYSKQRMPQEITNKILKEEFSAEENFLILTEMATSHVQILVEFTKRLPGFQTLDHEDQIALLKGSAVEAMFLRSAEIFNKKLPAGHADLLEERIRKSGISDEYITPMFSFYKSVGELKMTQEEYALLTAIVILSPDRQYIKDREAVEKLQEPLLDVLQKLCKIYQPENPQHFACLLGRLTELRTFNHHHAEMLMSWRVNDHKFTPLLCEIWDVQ

[2] = test system: Rattus norvegicus; test: In vivo agonist activity at FXR in po dosed Sprague-Dawley rat assessed as induction of SHP mRNA level in liver administered as single dose after 7 hrs post dose by qPCR analysis; type: functional, organism-based
[3] = test system: Rattus norvegicus; test: In vivo agonist activity at FXR in Sprague-Dawley rat assessed as induction of SHP mRNA level in liver at 0.3 mg/kg, po qd for 14 days measured 7 hrs post last dose on day 14 by qPCR analysis; type: functional, organism-based
[4] = test system: Rattus norvegicus; test: In vivo agonist activity at FXR in Sprague-Dawley rat assessed as induction of BSEP mRNA level in liver at >0.1 mg/kg, po qd for 14 days measured 7 hrs post last dose on day 14 by qPCR analysis; type: functional, organism-based
[5] = test system: Rattus norvegicus; test: In vivo agonist activity at FXR in Sprague-Dawley rat assessed as downregulation of CYP8B1 mRNA level in liver at >0.03 mg/kg, po qd for 14 days measured 7 hrs post last dose on day 14 by qPCR analysis; type: functional, organism-based
[6] = Drug uptake in Sprague-Dawley rat plasma at 0.03 mg/kg, po qd administered via gavage measured 7 hrs post last dose on day 14 by LC-MS/MS analysis; type: ADME, organism-based
[7] = Drug uptake in Sprague-Dawley rat plasma at 0.03 mg/kg, po qd administered via gavage measured 1 hr post last dose on day 14 by LC-MS/MS analysis; type: ADME, organism-based
[8] = Drug uptake in Sprague-Dawley rat plasma at 0.01 mg/kg, po qd administered via gavage measured 7 hrs post last dose on day 14 by LC-MS/MS analysis; type: ADME, organism-based
[9] = test system: Rattus norvegicus; test: Dose normalized AUC (0 to 24 hrs) in Sprague-Dawley rat at 1 mg/kg, po qd administered via gavage measured on day 11 by LC-MS/MS analysis; type: ADME, organism-based; details: in vivo
[10] = test system: Rattus norvegicus; test: Dose normalized AUC (0 to 24 hrs) in Sprague-Dawley rat at 1 mg/kg, po qd administered via gavage measured on day 1 by LC-MS/MS analysis; type: ADME, organism-based; details: in vivo
[11] = test system: Rattus norvegicus; test: Dose normalized AUC (0 to 24 hrs) in Sprague-Dawley rat at 0.1 mg/kg, po qd administered via gavage measured on day 11 by LC-MS/MS analysis; type: ADME, organism-based; details: in vivo
[12] = test system: Rattus norvegicus; test: Dose normalized AUC (0 to 24 hrs) in Sprague-Dawley rat at 0.01 mg/kg, po qd administered via gavage measured on day 11 by LC-MS/MS analysis; type: ADME, organism-based; details: in vivo
[13] = test system: Rattus norvegicus; test: Dose normalized AUC (0 to 24 hrs) in Sprague-Dawley rat at 0.01 mg/kg, po qd administered via gavage measured on day 1 by LC-MS/MS analysis; type: ADME, organism-based; details: in vivo
[14] = AUC (0 to 24 hrs) in Sprague-Dawley rat at 3 mg/kg, po qd administered via gavage measured on day 1 by LC-MS/MS analysis; type: ADME, organism-based; design: time < 24 hr, dose 3 mg/kg, route oral; details: in vivo
[15] = AUC (0 to 24 hrs) in Sprague-Dawley rat at 0.3 mg/kg, po qd administered via gavage measured on day 1 by LC-MS/MS analysis; type: ADME, organism-based; design: dose 0.3 mg/kg, time < 24 hr, route oral; details: in vivo
[16] = AUC (0 to 24 hrs) in Sprague-Dawley rat at 0.03 mg/kg, po qd administered via gavage measured on day 11 by LC-MS/MS analysis; type: ADME, organism-based; design: time < 24 hr, dose 0.03 mg/kg, route oral; details: in vivo
[17] = AUC (0 to 24 hrs) in Sprague-Dawley rat at 0.01 mg/kg, po qd administered via gavage measured on day 11 by LC-MS/MS analysis; type: ADME, organism-based; design: dose 0.01 mg/kg, time < 24 hr, route oral; details: in vivo
[18] = AUC (0 to 24 hrs) in Sprague-Dawley rat at 0.01 mg/kg, po qd administered via gavage measured on day 1 by LC-MS/MS analysis; type: ADME, organism-based; design: dose 0.01 mg/kg, time < 24 hr, route oral; details: in vivo
[19] = Cmax in Sprague-Dawley rat at 0.01 mg/kg, po qd administered via gavage measured on day 11 by LC-MS/MS analysis; type: ADME, organism-based; design: dose 0.01 mg/kg, route oral; details: in vivo
[20] = Clearance in mouse at 5 mg/kg, iv by LC-MS/MS analysis; type: ADME, organism-based; details: in vivo
Method in brief: (§1)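 Single IV dose given as a solution. Mouse received 5 mg/kg in 75% PEG300:25% D5W. Dog received 0.5 mg/kg in 20% PEG300, 5% solutol and 75% carbonate buffer pH = 8.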

[21] = Clearance in dog at 0.5 mg/kg, iv by LC-MS/MS analysis; type: ADME, organism-based, Canis lupus familiaris; details: in vivo; method in brief: as §1
[22] = AUC in dog at 2 mg/kg, po administered via gavage by LC-MS/MS analysis; type: ADME, organism-based, Canis lupus familiaris; details: in vivo
Method in brief: (§2)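 Single oral dose given as a suspension in 0.5% methylcellulose, 0.5% Tween80 and 99% water. Doses were 10 mg/kg in mouse, 1 mg/kg in rat and 2 mg/kg in dog.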

[23] = Cmax in mouse at 10 mg/kg, po administered via gavage by LC-MS/MS analysis; type: ADME, organism-based; design: dose 10 mg/kg, route oral; details: in vivo; method in brief: as §2
[24] = Drug uptake in Sprague-Dawley rat plasma at 3 mg/kg, po qd administered via gavage measured 1 hr post last dose on day 14 by LC-MS/MS analysis; type: ADME, organism-based
[25] = Drug uptake in Sprague-Dawley rat liver at 3 mg/kg, po qd administered via gavage measured 7 hrs post last dose on day 14 by LC-MS/MS analysis; type: ADME, organism-based; details: read-out: Drug uptake
Method in brief: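 Drug concentration in liver was quantified from tissue homogenates, so these are total levels. Unbound liver concentration was not determined.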

[26] = AUC in rat at 1 mg/kg, po administered via gavage by LC-MS/MS analysis; type: ADME, organism-based; details: in vivo; method in brief: as §2
[27] = Cmax in rat at 1 mg/kg, po administered via gavage by LC-MS/MS analysis; type: ADME, organism-based; design: dose 1 mg/kg, route oral; details: in vivo; method in brief: as §2
[28] = Oral bioavailability in rat at 1 mg/kg administered via gavage by LC-MS/MS analysis; type: ADME, organism-based; details: in vivo
Method in brief: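 IV dosing used a solution in 75% PEG300:25% D5W for mouse and rat, and a solution in 20% PEG300, 5% solutol, 75% carbonate buffer pH 8 for dog. PO dosing used a suspension in 0.5% methylcellulose, 0.5% Tween80, 99% water for all three species.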

O=C(O)c1cc(F)c2nc(N3C4CCC3CC(OCc3c(-c5ccccc5OC(F)(F)F)noc3C3CC3)C4)sc2c1 (stereo not drawn)
Activity [1]: Dose-dependent effect | Activity [2]: Dose-dependent effect | Activity [3]: Active | Activity [4]: Active | Activity [5]: Active | concentration at 7 h [6]: 1.16 nM | concentration at 1 h [7]: 1.29 nM | concentration at 7 h [8]: 0.31 nM | AUC/dose [9]: 562 nM·h | AUC/dose [10]: 461 nM·h | AUC/dose [11]: 796 nM·h | AUC/dose [12]: 496 nM·h | AUC/dose [13]: 443 nM·h | AUC(0-t) at 24 h [14]: 1.34 µM·h | AUC(0-t) at 24 h [15]: 0.117 µM·h | AUC at 24 h [16]: 0.02 µM·h | AUC at 24 h [17]: 0.005 µM·h | AUC(0-t) at 24 h [18]: 0.004 µM·h | Cmax [19]: 0.79 nM | clearance [20]: 5.3 mL/min/kg | clearance [21]: 1.5 mL/min/kg | AUC [22]: 3.66 µM·h | Cmax [23]: 1190 nM | concentration at 1 h [24]: 62.6 nM | concentration at 7 h [25]: 640 nM | AUC [26]: 0.307 µM·h | Cmax [27]: 53 nM | bioavailability [28]: 10%
